From PubChem
Only some compounds are listed: those with a hit (about 3.8% of all), similar ones and a draw of the others.
B2AR ag: agonists of human beta-2 adrenergic receptor inducing internalization; P07550; Am2.2-beta2AR cells, FAP receptor internalization, flow cytometry; 340,000 compounds, 0.43% hits; response, % (concentration not given with the values); AID 504454;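 active means response above a set limit, near 3 SD of response in nonfluorescent compounds, cut at about 42% in these data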
Target sequence (P07550 whole entry, looked up): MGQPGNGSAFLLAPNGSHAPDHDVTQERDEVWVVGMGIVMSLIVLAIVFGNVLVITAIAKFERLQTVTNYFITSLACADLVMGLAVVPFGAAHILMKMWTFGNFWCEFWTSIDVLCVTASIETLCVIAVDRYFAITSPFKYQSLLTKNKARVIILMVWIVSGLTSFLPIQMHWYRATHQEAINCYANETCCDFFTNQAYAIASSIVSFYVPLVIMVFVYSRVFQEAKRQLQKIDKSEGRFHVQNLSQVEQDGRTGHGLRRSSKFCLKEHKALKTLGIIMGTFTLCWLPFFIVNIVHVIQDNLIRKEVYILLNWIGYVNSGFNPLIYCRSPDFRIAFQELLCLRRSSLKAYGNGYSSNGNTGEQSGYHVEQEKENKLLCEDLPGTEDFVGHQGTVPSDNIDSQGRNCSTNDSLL
rCAG RNA binder: r(CAG) repeat RNA binding. inhibition, % at 3 µM. 370,000 compounds, 1.3% hits. AID 651821. TO-PRO-1 dye displacement fluorescence;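 active means inhibition above the plate cutoff, the mean of all test compounds on that plate plus 3 SD, cut at about 35% in these data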;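 further: higher means more dye released from RNA so lower well fluorescence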
Exocytosis inh: lytic granule exocytosis inhibition. TALL-104 LAMP-1 surface exposure, flow cytometry; cells stimulated with thapsigargin and PMA. inhibition, % at 10 µM. 360,000 compounds, 0.66% hits;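 active means inhibition above about 55%, limit read from the data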
MPTP block: permeability transition pore inhibition; isolated mouse mitochondria, Ca2+ swelling absorbance, 30 min; inhibition, % at 10 µM; 360,000 compounds, 1.4% hits;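 active means inhibition of 50% or more, scaled per plate between neutral and stimulator controls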
V-ATPase pHluor: regulators of yeast V-ATPase proton transport; AID 504577; response, % at 10 µM; S. cerevisiae, pHLuorin cytosolic pH fluorescence; 350,000 compounds, 0.37% hits; in the data active means response mostly above about 7.3%, no sharp cut-off; inactive means mostly below about 5.4%; further: actives read high
T cell HTS: T cell immune modulation candidate | 2C CD8+ T cell-vesicle binding, flow cytometry; hits give low values | response (vesicle binding), % at 7 µM | 330,000 compounds, 0.068% hits;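 active means response, share of CD8 T cells binding vesicles, and their 90th percentile fluorescence all below set limits, cut at about 80% in these data, passing the limit was not always enough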;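 further: values below 100% mean blocked vesicle binding to the CD8+ T cells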
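Incubation: binding step 1.5 h, 37 °C, antibody labelling 20 min, ice; system: murine 2C transgenic CD8+ T lymphocytes; technique: cytometric PE anti-B7-1 and Alexa647 anti-CD8 signals after 1% paraformaldehyde fixation; also added: QL9-charged Drosophila Ld/ICAM-1/B7-1 vesicles; control set: naked versus QL9-loaded vesicles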
Numbers stand for hits; i = inactive; ? = inconclusive; nt = no result shown.

SMILES | B2AR ag | rCAG RNA binder | Exocytosis inh | MPTP block | V-ATPase pHluor | T cell HTS
COc1ccc(N2CCN(C(c3cccs3)C(C)NC(=O)C(=O)N3CCCCC3)CC2)cc1 (stereo not drawn) | 70.4 | i | i | i | i | i
O=C(N/N=C/c1ccc(Cl)cc1)c1sccc1OCc1ccc(F)cc1 | 54.9 | i | i | i | i | i
CCCc1ccc(C2=Nn3c(nnc3C(C)C)SC2)cc1 | 66.3 | nt | i | i | i | i
COC1=C(Br)C(=O)c2nc(C)ccc2C1=O | nt | i | 98.5 | i | i | nt
O=C(c1ccc2c(c1)CCN2S(=O)(=O)c1ccccc1)N1CCN(c2ccc(F)cc2)CC1 | i | i | ? | i | 14 | i
Cc1nc2c(C(=O)O)cnn2c(C)c1Cc1ccccc1F | i | i | i | i | i | i
Cc1ccc(N2C(=O)/C(=C/c3cccnc3)SC2=S)cc1 | i | i | i | i | i | i
CCOC(=O)N/N=C/c1cn(CCCOc2ccc(C)cc2)c2ccccc12 | 71.0 | i | i | i | i | i
O=C(CNS(=O)(=O)c1ccc(Br)s1)N1CCN(c2ccccn2)CC1 | nt | i | nt | nt | nt | nt
Cc1nnc(SCC(=O)N/N=C/c2cn(-c3ccccc3)nc2-c2ccccc2)n1-c1ccccc1 | 64.2 | i | i | i | i | i
CC(C)(C)c1ccc(-c2cc(C(=O)NNC(=O)Nc3ccccc3)c3ccccc3n2)cc1 | 42.9 | i | i | i | i | i
COc1cccc(/C=N/NC(=S)NCCc2ccccc2)c1 | i | i | 58 | i | i | i
COc1ccc(C=C2C=C(C(C)(C)C)C(=O)C(C(C)(C)C)=C2)cc1OC | 76.1 | i | i | i | i | i
CCOc1ccc(/C=C2\NCCc3cc(OCC)c(OCC)cc32)cc1OCC | nt | i | nt | nt | nt | nt
O=C(Cc1ccc(Cl)cc1)OCC(=O)N1CCCCCC1 | i | i | i | i | i | 61.2
O=[N+]([O-])c1cc(Br)ccc1NS(=O)(=O)c1ccccc1 | i | i | i | i | i | nt
COC[C@H]1CCCN1c1cccc2c1S(=O)(=O)N(C1CC1)CC[C@@H](C)O2 | nt | i | nt | nt | nt | nt
CC(=O)NC(Cc1ccccc1)C(=O)N1CCN(C(=O)c2ccco2)CC1 (stereo not drawn) | i | nt | i | i | i | i
Cc1ccccc1CS(=O)(=O)Cc1ccc(C(=O)Nc2cccc(Cl)c2F)o1 | nt | i | nt | nt | nt | nt
COc1cc(C2C(C#N)=C(N)Oc3cc(N)ccc32)cc(OC)c1OC (stereo not drawn) | 50.5 | i | i | i | i | i
CC(C)(C)OC(=O)C[C@@H]1C/C=C\C[C@@H](CC(=O)N(CCO)Cc2ccccc2)C(=O)NC[C@H](c2ccccc2)OC1=O | i | i | 76.0 | i | i | i
Cc1cc(NS(=O)(=O)c2ccc(NC(=O)Cc3ccc(Cl)c(F)c3)cc2)no1 | nt | i | nt | nt | nt | nt
COc1ccc(CN2CCOCCOCCOCC2)cc1 | i | i | i | i | 14 | i
COc1cc(-n2c(C)nc3cc(C(=O)N4CCCCC4)ccc32)cc(OC)c1OC | nt | i | nt | nt | nt | nt
N#Cc1c([N+](=O)[O-])cc([N+](=O)[O-])cc1S(=O)(=O)Cc1ccccc1 | 93.7 | i | i | i | i | i
SMILES | B2AR ag | rCAG RNA binder | Exocytosis inh | MPTP block | V-ATPase pHluor | T cell HTS
COc1ccc(CNS(=O)(=O)c2cc3c(cc2Br)CC(C)N3C(C)=O)cc1 (stereo not drawn) | nt | i | nt | nt | nt | nt
Cc1ccc(-c2nnc(SCC(=O)Nc3ccc4c(c3)OCCO4)n2-c2ccc(Cl)cc2)cc1 | nt | i | nt | nt | nt | nt
CN(CCCOC(=O)c1cc2ccccc2o1)C1CN(Cc2cn(Cc3ccccc3C(F)(F)F)nn2)S(=O)(=O)C1 (stereo not drawn) | nt | i | nt | nt | nt | nt
COC(=O)C1CN(Cc2ccc(F)cc2)CCS(=O)(=O)N1Cc1ccc(OC)cc1 (stereo not drawn) | nt | i | nt | nt | nt | nt
Cc1c(C)c(C)c(S(=O)(=O)N2CCSCC2)c(C)c1C | i | i | i | i | 20.0 | i
CC(COc1cccc(C#N)c1)CN1CCC(C(O)(c2ccccc2)c2ccccc2)CC1 (stereo not drawn) | nt | i | nt | nt | nt | nt
CCOC(=O)c1c(NC(=O)CSc2nnc(N)s2)sc(C)c1-c1ccc(C)cc1 | i | i | i | i | i | i
COC(=O)[C@@]1(C(C)C)N=C(c2cc(OC)c(OC)c(OC)c2)[C@]2(O1)C(=O)N(Cc1cn(Cc3ccccc3)nn1)c1ccc(F)cc12 | nt | i | nt | nt | nt | nt
O=C(N/N=C/c1ccc(O)cc1)c1ccc(COc2cc(Cl)ccc2Cl)o1 | 48.7 | i | i | i | i | i
COC(=O)[C@]12C[C@H](CC(=O)NCCCCc3ccccc3)C(=O)N(Cc3ccco3)C1=C[C@H](C1CCCC1)O[C@@H]2C | nt | i | nt | nt | nt | nt
O=C1C(=Cc2ccco2)CCCC1=Cc1ccco1 | i | i | i | i | i | nt
Cn1nc(C(F)(F)F)c(/C=N/OC(=O)c2ccccc2)c1Cl | i | i | 57.0 | i | i | i
O=C(O)C1=C[C@@H](c2ccccc2)C[C@@H](OCCCCO)O1 | i | i | i | i | i | nt
CN(C)c1cccc(/C=C2\CC3(OC(=O)c4ccco4)CCCN2C3)c1 (stereo not drawn) | nt | i | nt | nt | nt | nt
CC(C)NC(=O)N[C@H]1C[C@@H]2O[C@@H](CO)CC[C@@H]2O[C@@H]1CCc1ccc(-c2ccccc2F)cc1 | nt | i | nt | nt | nt | nt
c1cc2c3c(cccc3c1)NC1(CCC3(CC1)Nc1cccc4cccc(c14)N3)N2 | i | i | 60.3 | i | i | i
CC(/C=N/N1CCN(c2ccccn2)CC1)=C\c1ccccc1 | i | i | 75.8 | i | i | i
COC(=O)C1(Cc2ccccc2)NC(c2ccc(F)cc2)C2C(=O)N(C)C(=O)C21 (stereo not drawn) | i | i | i | i | i | i
CCOC(=O)CCCNC(=O)OC1CC2CC1[C@H]1CCCCN1[C@H]2Cc1ccccc1 (stereo partly drawn) | nt | i | nt | nt | nt | nt
COC(=O)n1c(SC)nc2ccccc21 | 78.2 | i | i | i | i | i
CCCCC1C(=O)N(c2ccccc2)N(c2ccc(O)cc2)C1=O (stereo not drawn) | 60.8 | i | i | i | i | i
CN(C)CC(=O)N[C@H]1C[C@@H]2O[C@@H](CO)CC[C@@H]2O[C@@H]1CCc1ccc(C2=CCCCC2)cc1 | nt | i | nt | nt | nt | nt
CN(C)C(CNc1ccc(S(C)(=O)=O)cc1[N+](=O)[O-])c1ccccc1 (stereo not drawn) | i | i | i | i | i | i
CSc1nnc(-c2cccc(NC(=S)NN)c2)o1 | 74 | i | i | i | i | i
O=S1(=O)CC2c3ccccc3CCN2CN1CCc1ccccc1 (stereo not drawn) | nt | i | nt | nt | nt | nt
SMILES | B2AR ag | rCAG RNA binder | Exocytosis inh | MPTP block | V-ATPase pHluor | T cell HTS
CC1OC2CC(=O)OC2C2=C1C(=O)c1c(O)cccc1C2=O (stereo not drawn) | nt | i | 85.7 | i | nt | nt
O=C(N/N=C/c1ccc(OCc2ccccc2)cc1)c1cccs1 | i | i | i | i | i | 77.9
COc1cc(/C=N/NC(=O)c2cccnc2)ccc1OC(=O)c1ccc([N+](=O)[O-])cc1 | i | i | 76 | i | i | i
COC(=O)[C@]12C[C@H](CC(=O)NCCC(C)C)C(=O)N(Cc3ccc4c(c3)OCO4)C1=C[C@H](C(C)(C)C)O[C@@H]2C | nt | i | nt | nt | nt | nt
CN(C)c1ccc(C(=O)NCCc2ccccc2-c2ccccc2CCC(=O)NCc2ccccc2)cc1 | nt | i | nt | nt | nt | nt
O=S1(=O)c2ccc(N3CCC[C@@H]3CO)cc2O[C@H]2CCN1C2 | nt | i | nt | nt | nt | nt
